# An excerpt weighted towards active compounds, which were near 4.8% of everything screened.
# PAFAH1B2 inh = PAFAH1B2 enzyme inhibitors, primary screen, biochemical, fluorescence polarization, human; Platelet-activating factor acetylhydrolase IB subunit alpha2 (Homo sapiens), P68402; recombinant PAFAH1B2, FP-rhodamine activity probe; inhibition, % at 3.39 µM; 1.2% of 340,000 active;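 active = inhibition above the mean of all tested compounds plus 3 SD, cut at about 24% in these data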;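 also: 0% = enzyme with DMSO and 100% = wells lacking PAFAH1B2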
# PAFAH1B3 FP inh = PAFAH1B3 enzyme inhibitors, primary screen, biochemical, fluorescence polarization, human; inhibition, % at 3.39 µM; 0.28% of 340,000 active; recombinant PAFAH1B3, FP-rhodamine probe; Platelet-activating factor acetylhydrolase IB subunit alpha1 (Homo sapiens), Q15102;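 active = inhibition above the screen-wide average of all tested compounds plus 3 SD, cut at about 25% in these data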;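 also: 0% = enzyme with DMSO only and 100% = wells lacking PAFAH1B3 protein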
# Target sequence (Q15102 whole entry, looked up): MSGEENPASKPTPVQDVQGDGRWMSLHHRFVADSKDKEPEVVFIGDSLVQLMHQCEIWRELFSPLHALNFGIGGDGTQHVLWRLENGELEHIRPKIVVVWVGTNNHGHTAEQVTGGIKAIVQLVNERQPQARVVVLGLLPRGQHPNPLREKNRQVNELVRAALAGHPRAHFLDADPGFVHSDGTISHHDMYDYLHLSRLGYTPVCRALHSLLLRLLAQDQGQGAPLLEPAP
# pPAFAH inh = pPAFAH enzyme inhibitors, primary screen, biochemical, fluorescence polarization, human. Platelet-activating factor acetylhydrolase (Homo sapiens), Q13093. recombinant pPAFAH, FP-rhodamine probe fluorescence polarization. inhibition, % at 3.39 µM. 1.5% of 330,000 active. AID 463082, 2010;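 active = inhibition above the mean inhibition across the screen plus 3 SD, cut at about 25% in these data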;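 also: inhibitors block binding of the rhodamine activity-based probe so polarization drops; 0% = enzyme with DMSO and 100% = wells lacking pPAFAH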
# UCH37 inh = inhibitors of human UCH37 deubiquitinase, primary screen, biochemical, Ub-AMC cleavage, fluorescence | Ubiquitin carboxyl-terminal hydrolase isozyme L5 (Homo sapiens), Q9Y5K5 | purified proteasome/UCH37 | inhibition, % (concentration not given with the values) | 0.33% of 330,000 active;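 active = mean inhibition over replicate wells above about 20%, limit read from the data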;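 also: 0% = compound-free wells with enzyme and 100% = wells lacking proteasome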
# Target sequence (Q9Y5K5 whole entry, looked up): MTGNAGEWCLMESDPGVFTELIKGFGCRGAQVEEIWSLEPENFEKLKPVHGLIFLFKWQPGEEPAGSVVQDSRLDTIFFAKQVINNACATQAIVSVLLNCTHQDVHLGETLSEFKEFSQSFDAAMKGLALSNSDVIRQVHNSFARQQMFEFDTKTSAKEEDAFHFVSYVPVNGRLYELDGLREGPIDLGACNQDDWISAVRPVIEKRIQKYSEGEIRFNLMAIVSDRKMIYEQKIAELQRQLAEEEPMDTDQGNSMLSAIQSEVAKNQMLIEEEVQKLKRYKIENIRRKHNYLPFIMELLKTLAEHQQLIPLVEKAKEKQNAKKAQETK
#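 Material: Human UCH37 enzyme supplied as purified proteasome complex | Schedule: 30 min compound-proteasome preincubation then 25 min substrate reaction, room temperature | Detection: AMC fluorescence from Ub-AMC cleavage, excitation 355 nm, emission 460 nm | Benchmarks: Wells without proteasome as full block, compound-free enzyme plus substrate as uninhibited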
# PAFAH2 inh = PAFAH2 enzyme inhibitors, primary screen, biochemical, fluorescence polarization, human; AID 492956, 2010; recombinant PAFAH2, FP-rhodamine activity probe; inhibition, % at 3.39 µM; 0.99% of 340,000 active; Platelet-activating factor acetylhydrolase 2, cytoplasmic (Homo sapiens), Q99487;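 active = inhibition above the mean over all tested compounds plus 3 SD, cut at about 30% in these data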;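 also: inhibitors block probe labeling of enzyme so polarization drops; 0% = enzyme with DMSO and 100% = wells lacking PAFAH2 protein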
# GRIN3A LBD mod = binders of NR3A ligand-binding domain, primary screen, biophysical, differential scanning fluorimetry, uHTS; Glutamate receptor ionotropic, NMDA 3A (GRIN3A) ligand-binding domain; NR3A LBD differential scanning fluorimetry, Tm shift; 0% = protein alone, 100% = glycine-bound protein; Tm shift relative to glycine control, % at 25 µM; 2.5% of 340,000 active; AID 1259313, 2017;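 active = melting temperature shift of at least 10% of the positive control shift, at one fixed dose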
# PAFAH2 confirm = PAFAH2 enzyme inhibitors, confirmation, biochemical, fluorescence polarization, human; recombinant PAFAH2, FP-rhodamine activity probe; inhibition, % at 3.39 µM; 65% of 2,300 active; AID 493030, 2011; shares compounds with PAFAH2 inh;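 active = mean inhibition over three repeats above a set limit taken from the earlier primary screen, cut at about 30% in these data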;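 also: inhibitor blocks binding of rhodamine activity probe so polarization falls; 0% = enzyme with DMSO and 100% = wells lacking PAFAH2 protein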
# * hit, by the source's call; . = no result shown.
SMILES,PAFAH1B2 inh,PAFAH1B3 FP inh,pPAFAH inh,UCH37 inh,PAFAH2 inh,GRIN3A LBD mod,PAFAH2 confirm
COc1ccc(C(=O)OCC(=O)c2ccc(F)cc2)cc1OC,2.4,-0.5,2.2,-2.1,60.3*,-0.3,57.4*
O=C(COC(=O)/C=C/c1ccc2c(c1)OCO2)Nc1ccccc1,9.4,8.0,3.5,-13.5,78.7*,-0.9,81.3*
C/C(=N\NC(=O)CNc1cccc(C(F)(F)F)c1)c1cccc(Br)c1,1.6,0.9,4.9,.,6.6,8.3,.
CC(=NNC(=O)CSc1nc(C)cc(C)n1)c1cccs1,.,.,.,-0.1,.,.,.
Cc1ccc(/C(N)=N/OC(=O)c2cccc(F)c2)cc1,1.5,15.2,-5.6,5.3,5.4,8.6,.
COc1cc(OC)c(N(C)C(=O)c2cc3c(s2)-c2ccccc2S(=O)(=O)C3)cc1Cl,6.0,10.0,-4.2,3.2,31.2*,1.3,2.7
COc1ccccc1CC(=O)Nc1ccc([N+](=O)[O-])cc1O,11.3,4.9,-3.4,4.3,34.5*,-13.1,15.5
CC(Cn1nnc([N+](=O)[O-])n1)=NNC(=O)c1ccccc1O,.,.,.,4.2,.,.,.
CCOc1ncccc1C(=O)OCC(=O)c1ccc(Cl)s1,3.6,7.8,8.0,0.8,44.3*,8.8,17.4
O=C(NN=Cc1ccccn1)c1cccs1,.,.,.,1.4,.,.,.
CCc1cc(C(Cc2ccccn2)=NNc2ccccc2)c(O)cc1O,.,.,.,8.1,.,.,.
Cc1ccc(NC(=O)COC(=O)c2cc(Cl)ccc2[N+](=O)[O-])cc1,5.2,2.8,4.1,1.5,56.0*,-8.8,37.8*
COc1ccc(CCNC(=O)COC(=O)c2ccc(C)s2)cc1,7.3,3.8,13.1,3.9,55.5*,1.9,47.2*
CC(=NNC(=O)c1cccnc1)c1nnn(-c2nonc2N)c1C,.,.,.,3.0,.,.,.
COc1ccc(C(=O)OCc2nnc(-c3ccccc3)o2)cc1S(=O)(=O)N1CCOCC1,0.0,0.3,-4.4,4.5,78.9*,-0.4,70.6*
Cc1ccc(C2CC(c3ccc(F)cc3)Nc3nc(N)nn32)cc1 (centres undefined),6.0,4.5,-2.7,2.7,5.8,-1.6,.
COc1ccccc1OCCn1cc(C=NNC(N)=S)c2ccccc21,.,.,.,7.4,.,.,.
O=C(COC(=O)C1C2CC3OC(=O)C1C3C2)Nc1cccc(Cl)c1 (centres undefined),5.7,6.9,2.1,2.3,76.6*,-1.7,83.6*
O=C(COC(=O)c1ccco1)NCC1CCCCC1,7.4,4.9,.,-1.3,80.3*,0.4,60.2*
CN(Cc1c(C(=O)NN=Cc2ccccc2)nnn1-c1nonc1N)C1CCCCC1,.,.,.,0.5,.,.,.
COc1ccc(C(=O)OCC(=O)Nc2c(C)cccc2C)cc1,0.3,1.8,8.2,4.7,67.4*,-2.3,60.1*
COc1cc(C(=O)OCC(=O)NC2CCCCC2)cc(OC)c1OC,-0.2,6.9,-1.9,1.3,40.8*,4.6,23.6
O=C(CCC(NC(=O)OCc1ccccc1)C(=O)OCC(=O)N1CCCCC1)OCC(=O)N1CCCCC1 (centres undefined),5.5,6.7,3.1,4.4,53.2*,-3.3,47.8*
Cc1[nH]c2ccc(C(=O)Nc3ccncc3)cc2c1C,-0.5,-0.1,4.3,0.7,7.0,9.1,.
COc1ccccc1N(CC(=O)NN=C(C)c1ccccc1O)S(=O)(=O)c1ccc(C)cc1,.,.,.,1.7,.,.,.
SMILES,PAFAH1B2 inh,PAFAH1B3 FP inh,pPAFAH inh,UCH37 inh,PAFAH2 inh,GRIN3A LBD mod,PAFAH2 confirm
Oc1ccccc1C=NNC(=S)NC1CC2CC1C1C=CCC21 (centres undefined),.,.,.,-1.0,.,.,.
COc1cccc(C(=O)OCC(=O)c2ccc(Br)s2)c1OC,-1.6,3.7,18.8,-0.1,62.2*,-0.2,51.7*
Cc1ccc(S(=O)(=O)N2CCC(C(=O)NN=Cc3cccnc3)CC2)cc1,.,.,.,-0.3,.,.,.
Cc1nn(-c2ccccc2)c2ncc(C(=O)c3cc(Cl)ccc3O)cc12,-0.3,-2.4,-2.7,2.7,-17.0,3.8,.
CN(C)c1nc(Oc2ccc(C(=O)OCC(=O)Nc3ccccc3)cc2)nc(N(C)C)n1,1.0,0.1,23.3,3.8,89.9*,-1.9,76.2*
CN(C)S(=O)(=O)c1ccc(C(=O)N2CCN(S(=O)(=O)c3cccs3)CC2)cc1,4.4,-3.5,2.1,5.1,41.8*,-2.0,39.2*
O=C(COC(=O)C1CC1)Nc1ncc(Cl)cc1Cl,4.7,11.7,16.5,6.2,30.1*,.,17.9
Cc1ccc(C(=O)O/N=C(\N)Cc2cccc3ccccc23)cc1,-2.1,-5.2,9.9,1.3,66.6*,1.3,73.5*
CCC(=O)Nc1ccc2c(c1)C(=O)c1ccccc1C2=O,0.2,-1.2,9.1,3.9,1.9,-1.1,.
O=C(CSc1cccc[n+]1[O-])c1ccccc1Br,3.5,2.1,0.0,2.6,39.3*,-2.0,38.7*
Cc1cccc(OCC(=O)NN=Cc2cc([N+](=O)[O-])ccc2N2CCOCC2)c1,.,.,.,4.1,.,.,.
O=[N+]([O-])c1ccc(C(O)CN2CCN(c3ccccc3)CC2)cc1 (centres undefined),5.0,2.4,5.7,4.4,-9.9,-1.0,.
COc1ccc(C=NNC(=O)c2cccnc2)c2ccccc12,.,.,.,-14.9,.,.,.
C=C(C)CNC(=S)N=c1scc(C)n1CC,.,.,.,5.3,.,.,.
CC1CCN(S(=O)(=O)c2ccc(NN=C(C#N)C(N)=O)cc2)CC1,.,.,.,14.2,.,.,.
C[n+]1c(-c2ccccc2)cc2c(=Cc3ccccc3)c3ccccc3n21,-4.6,19.7,.,.,58.5*,-5.6,15.1
COCCOc1cc(NCc2ccccc2)c2ncn(C(C)C)c2c1,2.5,-1.6,5.1,0.4,0.3,0.7,.
O=C(NN=C1SCC(=O)N1Cc1ccco1)c1ccccc1F,.,.,.,1.1,.,.,.
Cc1c(C(c2ccc(Br)cc2)c2c(C)n(C)n(-c3ccccc3)c2=O)c(=O)n(-c2ccccc2)n1C,4.5,5.1,2.1,2.4,36.8*,1.4,25.6
